Results of several laboratories.
Each line is one published result; the experiments were not run side by side.
Target: Mitogen-activated protein kinase 6 (MAPK6, Homo sapiens, UniProt Q16659)

O=C(c1ccc(Nc2ncc(Cl)c(-c3cc4ccccc4s3)n2)cc1)N1CCC(N2CCCC2)CC1
remaining binding (binding, competition with immobilised ligand; 1 µM): 0%

O=C(NCC1CCOCC1)c1n[nH]cc1NC(=O)c1c(F)cccc1F
remaining binding (binding, competition with immobilised ligand; 1 µM): 86%

Nc1ncc2c(n1)-c1c([nH]c3ccc(C#CC4CC4)cc13)CCCC2
remaining binding (binding, competition with immobilised ligand; 1 µM): 100%

O=C(c1ccc(Nc2nccc(-c3cc4ccccc4s3)n2)cc1)N1CCC(N2CCCC2)CC1
remaining binding (binding, competition with immobilised ligand; 1 µM): 11%

CN(C)c1nccc(-c2cnc3ncccn23)n1
remaining binding (binding; 1 µM): 93%

CS(=O)(=O)N1CCCC(NC(=O)[C@H](CCC2CCCCC2)NC(=O)c2ccc(CNC(=O)c3cnc4ccccn34)cc2)C1 (stereo partly shown)
remaining binding (cell-free assay, competition with immobilised ligand; 0.1 µM): 96%

COc1ncc2cc3ccccc3nc2c1C#N
remaining binding (cell-free assay, competition with immobilised ligand; 5 µM): 90%

CC(C)CC(=O)N1CCc2nc(-c3ccc(Br)cc3)nc(N(C)Cc3ccccc3)c2C1
remaining binding (cell-free assay, competition with immobilised ligand; 0.1 µM): 100%

F[C@@H]1CCN(c2nccc(-c3cnn4ncccc34)n2)C1
remaining binding (binding; 1 µM): 74%

c1cncc(-c2cccc(Nc3nccc(NC4CCCCC4)n3)c2)c1
remaining binding (binding, competition with immobilised ligand; 10 µM): 100%

CN(C(=O)c1ccccc1)c1cc(N(C)c2ccc3c(c2)CCc2ccc(C(=O)NCCN4CCOCC4)cc2C3=O)ccc1F
remaining binding (cell-free assay, competition with immobilised ligand; 1 µM): 100%

N[C@H]1CCN(c2nccc(-c3cnn4ncccc34)n2)C1
remaining binding (binding; 1 µM): 98%

CCN1CCN(Cc2ccc(C(=O)Nc3ccc(C)c(Oc4ccc5c(c4)CC(=O)N5)c3)cc2C(F)(F)F)CC1
remaining binding (binding, competition with immobilised ligand; 1 µM): 100%

CN(c1nccc(-c2cnn3ncccc23)n1)C1CC1
remaining binding (binding; 1 µM): 87%

N#CC1(c2ccccn2)CCN(Cc2cc(C(=O)N3CCCC3)c(=O)n3ccccc23)CC1
remaining binding (cell-free assay, competition with immobilised ligand; 1 µM): 79%

C[C@@H]1CCN(c2nccc(-c3cnn4ncccc34)n2)C1
remaining binding (binding; 1 µM): 100%

Cc1c[nH]c2nccc(Oc3c(F)cc(Nc4cc(Cl)nc(N)n4)cc3F)c12
remaining binding (cell-free assay, competition with immobilised ligand; 0.1 µM): 95%

CNC(=O)[C@@H]1CC[C@@H](n2c(-c3ccc4cnccc4c3)nc3ccc(C(=O)NCc4cccc(C(N)=O)c4)cc32)C1
remaining binding (binding, competition with immobilised ligand; 1 µM): 100%

CCCOc1ccc([C@H]2[C@H](C(=O)O)[C@@H](c3ccc4c(c3)OCO4)CN2CC(=O)Nc2c(CC)cccc2CC)cc1
remaining binding (cell-free assay, competition with immobilised ligand; 1 µM): 92%

C=CC(=O)N1CCC(C(=O)NCC(=O)N2CCN(c3nc(-c4cnc(N)nc4C(F)F)nc(N4CCOCC4)n3)CC2)CC1
remaining binding (binding, competition with immobilised ligand; 1 µM): 96%

Cc1cnn2ncc(-c3ccnc(N(C)C)n3)c2c1
remaining binding (binding; 1 µM): 98%

O=C(NCCCN1CCOCC1)c1ccc(Nc2nccc(-c3cc4ccccc4s3)n2)cc1
remaining binding (binding, competition with immobilised ligand; 1 µM): 48%
